Measurements taken from ChEMBL document CHEMBL4052618, “Design, synthesis, SAR discussion, in vitro and in vivo evaluation of novel selective EGFR modulator to inhibit L858R/T790M double mutants” (Eur J Med Chem, 2017).

What was measured:
[1] = molecular target: Platelet-derived growth factor receptor alpha (Homo sapiens) (UniProt P16234); test: Inhibition of PDGFRA (unknown origin) at 1 uM relative to control
[2] = molecular target: Ephrin type-B receptor 2 (Homo sapiens) (UniProt P29323); test: Inhibition of EPHB2 (unknown origin) at 1 uM relative to control
[3] = molecular target: Casein kinase I isoform alpha (Homo sapiens) (UniProt P48729); test: Inhibition of CSNK1A1 (unknown origin) at 1 uM relative to control
[4] = tested on: RAF proto-oncogene serine/threonine-protein kinase (Homo sapiens), P04049 [Y340D,Y341D]; test: Inhibition of RAF1 Y340D/Y341D double mutant (unknown origin) at 1 uM relative to control
[5] = molecular target: Serine/threonine-protein kinase Chk2 (Homo sapiens) (UniProt O96017); test: Inhibition of CHEK2 (CHK2) (unknown origin) at 1 uM relative to control
[6] = molecular target: Dual specificity protein kinase CLK1 (Homo sapiens) (UniProt P49759); test: Inhibition of CLK1 (unknown origin) at 1 uM relative to control
[7] = Tmax in Sprague-Dawley rat at 10 mg/kg, po administered via gavage by LC-MS/MS analysis; format: ADME, organism-based; details: in vivo
Procedure, shortened: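 Male Sprague-Dawley rats (200-240 g) received 1 mg/kg by tail-vein injection in 2% DMSO, 20% PEG400 and 78% buffered saline, or 10 mg/kg by oral gavage in 0.5% methylcellulose. Orbital sinus blood was drawn into heparinized tubes at 2, 5, 15 and 30 min and at 1, 2, 4, 8, 12 and 24 h, then centrifuged. Plasma was measured by LC/MS/MS in SRM mode, with non-compartmental analysis.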

[8] = molecular target: Insulin receptor (Homo sapiens) (UniProt P06213); test: Inhibition of INSR (unknown origin) at 1 uM relative to control
[9] = Intrinsic clearance in monkey liver microsomes; format: ADME, Macaca mulatta, microsome; details: rhesus monkey, read-out: CLH
[10] = molecular target: BDNF/NT-3 growth factors receptor (Homo sapiens) (UniProt Q16620); test: Inhibition of NTRK2 (unknown origin) at 1 uM relative to control
[11] = molecular target: Proto-oncogene tyrosine-protein kinase Src (Homo sapiens) (UniProt P12931); test: Inhibition of SRC (unknown origin) at 1 uM relative to control
[12] = molecular target: ALK tyrosine kinase receptor (Homo sapiens) (UniProt Q9UM73); test: Inhibition of ALK (unknown origin) at 1 uM relative to control
Sequence of ALK tyrosine kinase receptor (Homo sapiens) (Q9UM73 19-1620 limits assumed): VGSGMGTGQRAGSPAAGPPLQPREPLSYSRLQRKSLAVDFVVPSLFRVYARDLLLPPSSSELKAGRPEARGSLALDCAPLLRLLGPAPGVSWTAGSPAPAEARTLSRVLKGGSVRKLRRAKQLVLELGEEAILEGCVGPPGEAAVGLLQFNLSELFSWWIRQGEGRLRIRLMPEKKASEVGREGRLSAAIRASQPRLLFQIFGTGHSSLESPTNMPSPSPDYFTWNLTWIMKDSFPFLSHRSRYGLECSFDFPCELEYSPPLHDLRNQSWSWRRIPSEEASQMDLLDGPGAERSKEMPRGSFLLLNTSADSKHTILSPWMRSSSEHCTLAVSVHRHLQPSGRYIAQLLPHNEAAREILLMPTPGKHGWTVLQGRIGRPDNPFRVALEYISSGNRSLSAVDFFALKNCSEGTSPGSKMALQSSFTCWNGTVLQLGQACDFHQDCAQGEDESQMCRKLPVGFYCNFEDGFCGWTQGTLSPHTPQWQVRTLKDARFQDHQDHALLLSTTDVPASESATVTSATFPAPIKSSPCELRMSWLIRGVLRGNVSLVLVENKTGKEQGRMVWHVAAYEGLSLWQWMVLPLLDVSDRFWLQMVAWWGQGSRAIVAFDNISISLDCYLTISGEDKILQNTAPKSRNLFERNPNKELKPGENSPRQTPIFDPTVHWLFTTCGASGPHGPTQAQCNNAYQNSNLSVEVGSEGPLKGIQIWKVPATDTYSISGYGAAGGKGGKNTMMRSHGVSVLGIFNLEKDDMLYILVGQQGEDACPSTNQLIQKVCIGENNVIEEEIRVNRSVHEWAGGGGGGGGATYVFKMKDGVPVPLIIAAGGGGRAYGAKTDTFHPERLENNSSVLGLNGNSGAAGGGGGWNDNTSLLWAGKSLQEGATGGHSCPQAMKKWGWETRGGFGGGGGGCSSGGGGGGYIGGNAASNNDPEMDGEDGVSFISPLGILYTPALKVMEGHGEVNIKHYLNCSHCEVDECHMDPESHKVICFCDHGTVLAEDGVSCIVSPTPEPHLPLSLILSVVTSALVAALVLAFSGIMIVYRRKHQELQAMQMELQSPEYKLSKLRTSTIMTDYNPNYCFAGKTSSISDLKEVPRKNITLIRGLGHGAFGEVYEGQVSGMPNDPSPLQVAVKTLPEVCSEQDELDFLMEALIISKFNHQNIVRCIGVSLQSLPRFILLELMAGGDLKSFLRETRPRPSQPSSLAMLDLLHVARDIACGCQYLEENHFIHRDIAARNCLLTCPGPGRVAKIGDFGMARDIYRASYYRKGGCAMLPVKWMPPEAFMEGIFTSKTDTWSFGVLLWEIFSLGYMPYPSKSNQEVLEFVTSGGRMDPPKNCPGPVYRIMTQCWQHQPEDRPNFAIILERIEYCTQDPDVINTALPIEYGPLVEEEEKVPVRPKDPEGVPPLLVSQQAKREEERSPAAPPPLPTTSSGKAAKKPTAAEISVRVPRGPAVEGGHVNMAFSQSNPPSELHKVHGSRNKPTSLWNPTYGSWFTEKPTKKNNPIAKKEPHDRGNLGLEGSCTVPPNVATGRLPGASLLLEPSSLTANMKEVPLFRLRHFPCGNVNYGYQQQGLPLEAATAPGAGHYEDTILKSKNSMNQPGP

Sequence of Dual specificity protein kinase CLK1 (Homo sapiens) (P49759 whole entry, looked up): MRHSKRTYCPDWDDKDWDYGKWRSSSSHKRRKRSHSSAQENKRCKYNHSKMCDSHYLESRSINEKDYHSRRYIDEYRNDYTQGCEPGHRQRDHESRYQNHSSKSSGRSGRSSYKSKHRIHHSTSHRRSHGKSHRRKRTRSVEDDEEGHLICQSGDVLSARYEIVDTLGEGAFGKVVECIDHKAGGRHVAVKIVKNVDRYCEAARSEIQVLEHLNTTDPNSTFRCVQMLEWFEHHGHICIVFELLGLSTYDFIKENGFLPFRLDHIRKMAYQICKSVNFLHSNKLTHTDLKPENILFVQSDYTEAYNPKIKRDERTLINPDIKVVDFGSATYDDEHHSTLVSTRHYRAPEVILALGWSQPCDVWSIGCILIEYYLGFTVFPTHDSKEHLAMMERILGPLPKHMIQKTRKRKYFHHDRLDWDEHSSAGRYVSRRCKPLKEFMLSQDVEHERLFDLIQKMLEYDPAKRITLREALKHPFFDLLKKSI
Sequence of Serine/threonine-protein kinase Chk2 (Homo sapiens) (O96017 whole entry): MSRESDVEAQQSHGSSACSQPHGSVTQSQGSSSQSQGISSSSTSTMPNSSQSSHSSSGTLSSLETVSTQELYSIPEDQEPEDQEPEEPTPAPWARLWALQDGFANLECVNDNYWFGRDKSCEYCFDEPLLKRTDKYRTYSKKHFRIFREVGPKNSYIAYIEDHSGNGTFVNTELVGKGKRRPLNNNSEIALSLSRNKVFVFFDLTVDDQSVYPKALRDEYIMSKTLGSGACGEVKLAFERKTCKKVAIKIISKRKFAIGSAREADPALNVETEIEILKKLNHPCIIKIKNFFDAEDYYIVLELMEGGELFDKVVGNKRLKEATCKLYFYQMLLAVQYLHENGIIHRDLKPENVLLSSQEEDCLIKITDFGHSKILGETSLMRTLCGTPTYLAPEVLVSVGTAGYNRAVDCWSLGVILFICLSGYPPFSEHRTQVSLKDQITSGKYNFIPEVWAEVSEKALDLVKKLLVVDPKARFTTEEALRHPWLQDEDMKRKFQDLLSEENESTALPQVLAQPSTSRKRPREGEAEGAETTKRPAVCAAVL
Sequence of BDNF/NT-3 growth factors receptor (Homo sapiens) (Q16620 32-822 limits assumed): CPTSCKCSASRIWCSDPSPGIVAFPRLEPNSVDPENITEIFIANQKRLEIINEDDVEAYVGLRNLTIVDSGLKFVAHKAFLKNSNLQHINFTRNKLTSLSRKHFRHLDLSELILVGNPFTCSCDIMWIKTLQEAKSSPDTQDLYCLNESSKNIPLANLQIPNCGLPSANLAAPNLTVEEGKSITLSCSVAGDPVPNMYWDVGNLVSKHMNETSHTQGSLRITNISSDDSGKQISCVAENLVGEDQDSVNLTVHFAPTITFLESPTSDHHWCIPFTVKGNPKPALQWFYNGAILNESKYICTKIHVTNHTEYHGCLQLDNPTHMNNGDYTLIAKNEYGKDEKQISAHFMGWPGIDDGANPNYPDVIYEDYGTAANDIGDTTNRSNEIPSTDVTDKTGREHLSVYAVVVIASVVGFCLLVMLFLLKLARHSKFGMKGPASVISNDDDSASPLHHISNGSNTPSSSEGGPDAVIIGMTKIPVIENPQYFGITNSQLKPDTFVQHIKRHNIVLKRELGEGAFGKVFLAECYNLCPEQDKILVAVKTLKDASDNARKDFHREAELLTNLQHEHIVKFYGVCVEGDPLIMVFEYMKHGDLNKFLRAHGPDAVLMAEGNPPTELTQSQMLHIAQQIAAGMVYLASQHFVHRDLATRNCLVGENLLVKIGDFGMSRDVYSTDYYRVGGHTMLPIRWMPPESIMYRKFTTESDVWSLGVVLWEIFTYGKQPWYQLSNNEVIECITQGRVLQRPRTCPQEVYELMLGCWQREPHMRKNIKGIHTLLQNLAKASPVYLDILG
Sequence of Proto-oncogene tyrosine-protein kinase Src (Homo sapiens) (P12931 2-536 limits assumed): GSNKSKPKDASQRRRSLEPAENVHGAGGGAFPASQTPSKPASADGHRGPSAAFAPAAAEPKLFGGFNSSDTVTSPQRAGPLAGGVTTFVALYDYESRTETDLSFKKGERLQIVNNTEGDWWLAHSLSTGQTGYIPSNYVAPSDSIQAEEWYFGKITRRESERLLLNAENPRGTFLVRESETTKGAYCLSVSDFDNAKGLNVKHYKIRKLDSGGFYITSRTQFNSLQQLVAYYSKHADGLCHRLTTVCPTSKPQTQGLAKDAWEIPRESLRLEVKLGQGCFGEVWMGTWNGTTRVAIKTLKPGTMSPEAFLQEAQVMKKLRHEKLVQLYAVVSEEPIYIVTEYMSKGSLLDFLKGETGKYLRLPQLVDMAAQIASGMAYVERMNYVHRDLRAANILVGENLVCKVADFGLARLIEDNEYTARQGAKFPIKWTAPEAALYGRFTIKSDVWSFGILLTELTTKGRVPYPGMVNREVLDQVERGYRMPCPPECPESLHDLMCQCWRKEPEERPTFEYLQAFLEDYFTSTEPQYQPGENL
Sequence of Ephrin type-B receptor 2 (Homo sapiens) (P29323 whole entry, canonical isoform): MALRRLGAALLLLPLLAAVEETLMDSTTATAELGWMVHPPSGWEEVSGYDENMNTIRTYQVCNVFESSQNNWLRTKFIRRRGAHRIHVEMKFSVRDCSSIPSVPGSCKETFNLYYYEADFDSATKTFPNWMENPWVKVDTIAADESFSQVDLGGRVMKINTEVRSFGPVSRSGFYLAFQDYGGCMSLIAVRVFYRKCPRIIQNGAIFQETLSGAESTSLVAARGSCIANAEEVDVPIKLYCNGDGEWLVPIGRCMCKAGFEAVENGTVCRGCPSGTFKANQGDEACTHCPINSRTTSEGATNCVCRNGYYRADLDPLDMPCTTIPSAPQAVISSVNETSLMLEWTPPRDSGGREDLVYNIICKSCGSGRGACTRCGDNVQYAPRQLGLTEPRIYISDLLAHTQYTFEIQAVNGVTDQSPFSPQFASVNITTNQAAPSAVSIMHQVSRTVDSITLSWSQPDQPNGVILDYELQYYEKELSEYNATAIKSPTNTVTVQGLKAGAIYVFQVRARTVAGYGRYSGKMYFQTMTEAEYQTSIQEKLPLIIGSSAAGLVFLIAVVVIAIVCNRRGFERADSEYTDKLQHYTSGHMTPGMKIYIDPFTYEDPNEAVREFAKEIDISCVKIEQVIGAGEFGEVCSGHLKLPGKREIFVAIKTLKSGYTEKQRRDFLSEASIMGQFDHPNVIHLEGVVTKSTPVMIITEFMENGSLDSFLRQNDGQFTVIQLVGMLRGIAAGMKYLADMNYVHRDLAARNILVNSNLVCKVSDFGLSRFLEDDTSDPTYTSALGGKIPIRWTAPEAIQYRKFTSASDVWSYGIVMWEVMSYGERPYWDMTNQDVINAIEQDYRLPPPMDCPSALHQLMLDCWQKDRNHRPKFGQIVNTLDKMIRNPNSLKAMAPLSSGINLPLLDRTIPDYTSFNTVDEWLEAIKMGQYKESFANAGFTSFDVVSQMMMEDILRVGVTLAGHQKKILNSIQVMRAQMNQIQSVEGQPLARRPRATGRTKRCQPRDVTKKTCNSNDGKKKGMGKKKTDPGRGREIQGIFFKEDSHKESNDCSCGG

C=CC(=O)Nc1cc(Nc2nccc(-c3cn4c5c(cccc35)CCC4)n2)c(OC)cc1N(C)CCN(C)C
inhibition [1]: 13%
inhibition [2]: 6%
inhibition [3]: -4%
inhibition [4]: 8%
inhibition [5]: -2%
inhibition [6]: 20%
Tmax [7]: 3.3 h
inhibition [8]: 36%
CLint scaled [9]: 64.8 mL/min/kg
inhibition [10]: -1%
inhibition [11]: 16%
inhibition [12]: 84%
